Test results published in ChEMBL document CHEMBL1121630, “Prostaglandin analogues possessing antinidatory effects. 1. Modification of the omega chain” (1980).

Organism: Rattus norvegicus
Assay: Antinidatory effect was measured in rat relative to that of prostaglandin F2 alpha.
Format: functional
In short: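 Mated Wistar female rats (9 weeks, 180–200 g); sperm in vaginal smear marked day 0. Analogues in 10% EtOH–0.4% Tween 80 in saline (1 mg/mL stock, diluted with saline), given sc twice daily on days 3–5 at three to eight doses, 5–20 rats per dose. Killed day 11; no implantation site = effective. ED50 by Litchfield-Wilcoxon, expressed relative to PGF2α.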

| Structure (SMILES) | Activity |
| --- | --- |
| COC(=O)CCC/C=C\C[C@@H]1[C@@H](/C=C/[C@@H](O)CC(=O)c2cccc(Cl)c2)[C@H](O)C[C@@H]1O | 10 |
| COC(=O)CCC/C=C\C[C@@H]1[C@@H](/C=C/[C@@H](O)C2(Sc3ccccc3)CC2)[C@H](O)C[C@@H]1O | <2 |
| COC(=O)CCC/C=C\C[C@@H]1[C@@H](/C=C/[C@@H](O)CC(=O)c2ccc(Cl)cc2)[C@H](O)C[C@@H]1O | 8 |
| COC(=O)CCC/C=C\C[C@@H]1[C@@H](/C=C/[C@@H](O)C#COc2ccccc2)[C@H](O)C[C@@H]1O | <2 |
| COC(=O)CCC/C=C\C[C@@H]1[C@@H](/C=C/[C@@H](O)C2C=Cc3ccccc32)[C@H](O)C[C@@H]1O (stereo partly specified) | <5 |
| COC(=O)CCC/C=C\C[C@@H]1[C@@H](/C=C/[C@@H](O)c2ccccc2OC)[C@H](O)C[C@@H]1O | <2 |
| COC(=O)CCC/C=C\C[C@@H]1[C@@H](/C=C/[C@@H](O)C(Oc2ccccc2)C(=O)OC)[C@H](O)C[C@@H]1O (stereo partly specified) | <4 |
| COC(=O)CCC/C=C\C[C@@H]1[C@@H](/C=C/[C@@H](O)C[Si](C)(C)c2ccccc2)[C@H](O)C[C@@H]1O | <1 |
| COC(=O)CCC/C=C\C[C@@H]1[C@@H](/C=C/[C@@H](O)c2cc3ccccc3s2)[C@H](O)C[C@@H]1O | 40 |
| COC(=O)CCC/C=C\C[C@@H]1[C@@H](/C=C/[C@@H](O)C#Cc2ccccc2)[C@H](O)C[C@@H]1O | 40 |
| COC(=O)CCC/C=C\C[C@@H]1[C@@H](/C=C/[C@@H](O)c2cc3ccccc3o2)[C@H](O)C[C@@H]1O | 100 |
| COC(=O)CCC/C=C\C[C@@H]1[C@@H](/C=C/[C@@H](O)CSC2=CCCCC2)[C@H](O)C[C@@H]1O | 10 |
| COC(=O)CCC/C=C\C[C@@H]1[C@@H](/C=C/[C@@H](O)CC(=O)Oc2ccccc2)[C@H](O)C[C@@H]1O | <1 |
| COC(=O)CCC/C=C\C[C@@H]1[C@@H](/C=C/[C@@H](O)C#Cc2cccc(Cl)c2)[C@H](O)C[C@@H]1O | 40 |
| COC(=O)CCC/C=C\C[C@@H]1[C@@H](/C=C/[C@@H](O)CC(=O)c2ccccc2)[C@H](O)C[C@@H]1O | 40 |
| COC(=O)CCC/C=C\C[C@@H]1[C@@H](/C=C/[C@@H](O)C#Cc2ccc(Cl)cc2)[C@H](O)C[C@@H]1O | 1 |
